Measurements pooled from the literature.
Lines come from different studies, so protocols differ.
CDK2 with cyclin E1: Cyclin-dependent kinase 2, with cyclin E1 (CDK2, Homo sapiens, UniProt P24941)

CC(C)[C@H](NC(=O)[C@H](CCCNC(=N)N)NC(=O)N[C@@H](Cc1ccccc1)C(=O)O)C(=O)N[C@H](C=O)CCCNC(=N)N gave an IC50 of 0.00822 µM (Cathepsin B (CTSB, Homo sapiens, UniProt P07858); enzyme activity; inhibitor; fluorescence; pH 5.5).
Cc1ccc(-c2ncn(-c3ccc(Nc4nccc(-c5cccc(N6CCOCC6)c5)n4)cc3)n2)cn1 has an IC50 of 0.159 µM (Mitogen-activated protein kinase 10 (MAPK10, Homo sapiens, UniProt P53779); enzyme activity; inhibitor).
O=c1c(O)c(-c2cc(O)c(O)c(O)c2)oc2cc(O)cc(O)c12 gave an IC50 of 22 µM (Genome polyprotein, protease (ZIKV, UniProt A0A024B7W1); enzyme activity; inhibitor; FRET; pH 7).
O=c1cc(-c2ccccc2)oc2c1ccc1occc12 has an IC50 of 7.9 µM (CDK2 with cyclin E1; enzyme activity; inhibitor; ADP detection).
N=C1CCCN1Cc1[nH]c(=O)[nH]c(=O)c1Br has an IC50 of 0.0027 µM (Thymidine phosphorylase (Homo sapiens, UniProt P19971); enzyme activity; inhibitor).
C[C@H](N)Cn1ncc2ccc3c(c21)CCCO3 gave an IC50 of 100 µM (Alpha-1A adrenergic receptor (Adra1a, Rattus norvegicus, UniProt P43140); ligand displacement; radioligand).
The IC50 of COc1ncccc1NS(=O)(=O)c1ccc(S(=O)(=O)F)c2c1CCNC2 is reported as over 100 µM (RALB (Homo sapiens, UniProt P11234, Y82F); cell-free assay; inhibitor; fluorescence).
COc1cc(NC(=O)C(=O)[C@H](CC(C)C)NC(=O)[C@H](CC(C)C)NC(=O)[C@H](CC(C)C)NC(=O)OCc2ccccc2)cc(OC)c1 gave an IC50 of 0.0251 µM (Proteasome component C5/PSMB5, chymotrypsin-like site (Homo sapiens, UniProt P20618+P28074); enzyme activity in cells; inhibitor).
Nc1ncnc2c1ncn2[C@@H]1O[C@H](COP(=O)(O)OP(=O)(O)OP(=O)(O)O)[C@@H](O)[C@H]1O gave an IC50 of 0.2 µM (Heat shock cognate 71 kDa protein (HSPA8, Homo sapiens, UniProt P11142); ligand displacement; FP).
With COc1c(-c2ccc3c(c2)OCO3)oc2c(ccc3occc32)c1=O the IC50 was over 100 µM (CDK2 with cyclin E1; enzyme activity; inhibitor; ADP detection).
The IC50 of CC(C)C[C@H]1C(=O)N2CCC[C@H]2[C@]2(O)O[C@](NC(=O)[C@@H]3C=C4c5cccc6[nH]c(Br)c(c56)C[C@H]4N(C)C3)(C(C)C)C(=O)N12 is reported as 0.152 µM (5-hydroxytryptamine receptor 7 (HTR7, Homo sapiens, UniProt P34969); ligand displacement; radioligand).
For CC1=NCCc2c1[nH]c1cc(O)ccc21, the IC50 was 14 µM (Receptor-type tyrosine-protein phosphatase C (PTPRC, Homo sapiens, UniProt P08575); enzyme activity; inhibitor; fluorescence).
The IC50 of CC(=O)c1cc(O)c2ccccc2c1O is reported as 12.9 µM (Genome polyprotein, methyltransferase (ZIKV, UniProt A0A024B7W1); enzyme activity; inhibitor; TR-FRET).
With COc1cc(C(=O)N2CC[C@@H](O)[C@@H](N)C2)cc2nc(-c3cc4ccccc4n3CC3CC3)n(C)c12 the IC50 was 39.8 µM (Sodium channel protein type 5 subunit alpha (SCN5A, Homo sapiens, UniProt Q14524); ion current; inhibitor).
